Laboratory results taken from ChEMBL document CHEMBL1142511, “[(18)F]-labeled isoindol-1-one and isoindol-1,3-dione derivatives as potential PET imaging agents for detection of beta-amyloid fibrils” (Bioorg Med Chem Lett, 2008).

Test: Displacement of [125I]TZDM from amyloid beta 1 to 42 aggregates
Method in brief: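 Competitive binding against aggregated Aβ1–42 with [125I]TZDM as radioligand. Non-specific binding defined with 2 µM thioflavin T. Incubated 3 h at room temperature. Bound and free radioactivity separated by vacuum filtration through GF/B filters, followed by two washes with 10% EtOH at room temperature. IC50 converted to Ki by the Cheng–Prusoff equation.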

Row | SMILES | Ki
1 | Nc1ccc(N2Cc3cc(OCCF)ccc3C2=O)cc1 | 0.61 nM
2 | CNc1ccc(N2C(=O)c3ccc(OCCCF)cc3C2=O)cc1 | 0.78 nM
3 | CN(C)c1ccc(N2Cc3cc(OCCF)ccc3C2=O)cc1 | 0.3 nM
4 | Nc1ccc(N2Cc3cc(OCCCF)ccc3C2=O)cc1 | 0.4 nM
5 | CN(C)c1ccc(N2C(=O)c3ccc(OCCCF)cc3C2=O)cc1 | 0.85 nM
6 | CNc1ccc(-c2nc3ccc(O)cc3s2)cc1 [PITTSBURGH COMPOUND B UNLABELLED] | 0.77 nM

Further molecules by falling Ki, results first:

Row | Ki | SMILES
7 | 0.91 nM | CNc1ccc(N2Cc3cc(OCCF)ccc3C2=O)cc1
8 | 0.74 nM | Nc1ccc(N2C(=O)c3ccc(OCCCF)cc3C2=O)cc1
9 | 0.71 nM | CN(C)c1ccc(N2Cc3cc(OCCCF)ccc3C2=O)cc1
10 | 0.69 nM | CN(C)c1ccc(N2C(=O)c3ccc(OCCF)cc3C2=O)cc1
11 | 0.6 nM | CNc1ccc(N2C(=O)c3ccc(OCCF)cc3C2=O)cc1
12 | 0.59 nM | Nc1ccc(N2C(=O)c3ccc(OCCF)cc3C2=O)cc1
13 | 0.51 nM | CNc1ccc(N2Cc3cc(OCCCF)ccc3C2=O)cc1
